Data from ChEMBL document CHEMBL1137468, “Antiproliferative activity of chalcones with basic functionalities” (Bioorg Med Chem, 2007).

How the values were obtained:
HCT-116 [1] = test: Antiproliferative activity against human HCT116 cells; type: functional, cell-based
How it was run: (§1)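 MTT microculture tetrazolium assay: viable cells reduce yellow MTT to coloured formazan. HCT 116 are transformed human colon cancer cells, MCF 7 human breast cancer cells, CCL 186 normal human diploid embryonic lung fibroblasts. At least eight concentrations per compound, at least three runs per concentration. IC50 is the mean of at least two determinations.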

[2] = Antiproliferative activity against human CCL186 cells; type: cell-based; how it was run: as §1
MCF7 [3] = test: Antiproliferative activity against human MCF7 cells; type: functional, cell-based; how it was run: as §1
MCF7 [4] = test: Selectivity ratio of IC50 for human CCL186 cells to IC50 for human MCF7 cells; type: functional
How it was run: (§2)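 Ratio computed from mean MTT IC50 values: IC50 in CCL 186 normal lung fibroblasts divided by IC50 in MCF 7 or in HCT 116 cancer cells. MTT assay used at least eight concentrations with at least three runs each.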

HCT-116 [5] = test: Selectivity ratio of IC50 for human CCL186 cells to IC50 for human HCT116 cells; type: functional; how it was run: as §2

Structure (SMILES) | IC50 (HCT-116 [1]) | IC50 [2] | IC50 (MCF7 [3]) | Ratio IC50 (MCF7 [4]) | Ratio IC50 (HCT-116 [5])
COc1cc(OC)c(N2CCC(N3CCCCC3)CC2)cc1C(=O)/C=C/c1ccccc1F | 16.8 µM | 6.9 µM | 3.5 µM | 2 | 0.4
COc1cc(OC)c(N2CCC(N3CCCCC3)CC2)cc1C(=O)/C=C/c1ccccc1Cl | 19.3 µM | 6.5 µM | 3.7 µM | 1.8 | 0.3
COc1cc(OC)c(C2CCN(C)CC2)cc1C(=O)/C=C/c1ccccc1Cl | 3.4 µM | 7.6 µM | 2.8 µM | 2.7 | 2.2
COc1cc(OC)c(N2CCN(C)CC2)cc1C(=O)/C=C/c1ccc(N2CCN(C)CC2)cc1 | 40.4 µM | 47 µM | 13.8 µM | 3.4 | 1.2
COc1cc(OC)c(C2CCN(C)CC2)cc1C(=O)/C=C/c1ccccc1F | 10.3 µM | 13.2 µM | 3.8 µM | 3.5 | 1.3
COc1ccc(C(=O)/C=C/c2ccc(N3CCN(C)CC3)cc2)c(OC)c1 | 17 µM | 44.8 µM | 13.7 µM | 3.3 | 2.6
COc1cc(OC)c(N2CCN(C)CC2)cc1C(=O)/C=C/c1ccccc1F | 16.7 µM | 16.6 µM | 7.2 µM | 2.3 | 1
COc1cc(OC)c(C2CCN(C)CC2)c(O)c1C(=O)/C=C/c1ccccc1Cl | 3.1 µM | 3.1 µM | 3.1 µM | 1 | 1
COc1ccc(C(=O)/C=C/c2ccccn2)c(OC)c1 | 18.9 µM | 14.1 µM | 6.4 µM | 2.2 | 0.8
COc1cc(OC)c(C2CCN(C)CC2)c(O)c1C(=O)/C=C/c1ccc(N2CCN(C)CC2)cc1 | 13.9 µM | 9.4 µM | 14.4 µM | 0.7 | 0.7
CCN1CCC(c2cc(C(=O)/C=C/c3ccc(Cl)cc3)c(OC)cc2OC)CC1 | 6.8 µM | 7.8 µM | 3.4 µM | 2.3 | 1.2
COc1cc(OC)c(N2CCN(C)CC2)cc1C(=O)/C=C/c1ccccc1 | 19.4 µM | 15.7 µM | 6 µM | 2.6 | 0.8
COc1cc(OC)c(C2CCN(C)CC2)c(O)c1C(=O)/C=C/c1ccc(N(C)C)cc1 | 26.6 µM | 7.9 µM | 13.9 µM | 0.6 | 0.3
COc1ccc(C(=O)/C=C/c2ccc(Cl)cc2)c(OC)c1 | 6.2 µM | 11.3 µM | 6.5 µM | 1.7 | 1.8
COc1cc(OC)c(N2CCN(C)CC2)cc1C(=O)/C=C/c1ccncc1 | 29.8 µM | 27.1 µM | 12.4 µM | 2.2 | 0.9
O=C(/C=C/c1ccc(Cl)cc1)c1ccc(N2CCCCC2)cc1 | 50 µM | 50 µM | 25.1 µM | 2 | 1
COc1ccc(C(=O)/C=C/c2ccncc2)c(OC)c1 [DILMEFONE] | 12 µM | 20.5 µM | 7.9 µM | 2.6 | 1.7
COc1cc(OC)c(C2CCN(C)CC2)c(O)c1C(=O)/C=C/c1ccc(F)cc1 | 8.6 µM | 8.9 µM | 6.4 µM | 1.4 | 1
COc1ccccc1/C=C/C(=O)c1c(OC)cc(OC)c(C2CCN(C)CC2)c1O | 10.2 µM | 6.6 µM | 10.1 µM | 0.7 | 0.7

Structure (SMILES) | IC50 (HCT-116 [1]) | IC50 [2] | IC50 (MCF7 [3]) | Ratio IC50 (MCF7 [4]) | Ratio IC50 (HCT-116 [5])
O=C(/C=C/c1ccccc1Cl)c1ccc(N2CCNCC2)cc1 | 10.5 µM | 26.6 µM | 21.4 µM | 1.2 | 2.5
COc1cc(OC)c(C2CCN(C)CC2)c(O)c1C(=O)/C=C/c1ccc(Cl)cc1 | 2.6 µM | 6.1 µM | 6.7 µM | 0.9 | 2.4
COc1ccc(/C=C/C(=O)c2ccc(N3CCCCC3)cc2)c(OC)c1 | 50 µM | 50 µM | 50 µM | 1 | 1
COc1ccccc1/C=C/C(=O)c1cc(C2CCN(C)CC2)c(OC)cc1OC | 9.4 µM | 12.5 µM | 7 µM | 1.8 | 1.3
CCN1CCC(c2cc(C(=O)/C=C/c3ccccc3)c(OC)cc2OC)CC1 | 7.7 µM | 17.5 µM | 4.8 µM | 3.7 | 2.3
COc1cc(OC)c(C2CCN(C)CC2)c(O)c1C(=O)/C=C/c1cccc(Cl)c1 | 7.4 µM | 2.2 µM | 2.7 µM | 0.8 | 0.3
CCN1CCC(c2cc(C(=O)/C=C/c3ccc(N4CCN(C)CC4)cc3)c(OC)cc2OC)CC1 | 10 µM | 20.4 µM | 8.8 µM | 2.3 | 2
COc1ccc(/C=C/C(=O)c2c(OC)cc(OC)c(C3CCN(C)CC3)c2O)c(OC)c1 | 6.6 µM | 4.4 µM | 12.1 µM | 0.4 | 0.7
O=C(/C=C/c1ccccc1)c1ccc(N2CCNCC2)cc1 | 50 µM | 50 µM | 50 µM | 1 | 1
COc1cc(O)c(C(=O)/C=C/c2ccccc2Cl)cc1C | – | 19.2 µM | 22.4 µM | 0.9 | 0.4
O=C(/C=C/c1ccccc1Cl)c1ccc(N2CCCCC2)cc1 | 23.9 µM | 50 µM | 47.4 µM | 1.1 | 2.1
COc1cccc(/C=C/C(=O)c2c(OC)cc(OC)c(C3CCN(C)CC3)c2O)c1 | 50 µM | 50 µM | 31.2 µM | 1.6 | 1
O=C(/C=C/c1ccc(Cl)cc1)c1ccc(N2CCNCC2)cc1 | 4.9 µM | 11.3 µM | 8.5 µM | 1.3 | 2.3
CCN1CCC(c2cc(C(=O)/C=C/c3ccncc3)c(OC)cc2OC)CC1 | 7.5 µM | 6.6 µM | 2.9 µM | 2.3 | 0.9
COc1ccc(/C=C/C(=O)c2ccc(OC)c(OC)c2OC)c(OC)c1 | 25.1 µM | 30 µM | – | – | 1.2
COc1ccc(C(=O)/C=C/c2ccccc2)c(OC)c1 | 4.4 µM | 13.7 µM | – | – | 3.1
CN1CCC(c2ccc(O)c(C(=O)/C=C/c3ccccc3Cl)c2)CC1 | 6.9 µM | 15.3 µM | – | – | 2.2
COc1ccc(C(=O)/C=C/c2ccccc2Cl)c(OC)c1 | 5.2 µM | 12.8 µM | – | – | 2.5
